An excerpt weighted towards active compounds, which were near 2.3% of everything screened.
b-catenin transl = alters nuclear translocation of beta-catenin in HeLa cells; immunofluorescence imaging; nuclear translocation activity, % at 5 µM; 190,000 compounds, 0.3% hits;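 active = nuclear translocation activity above 50% at 5 µM, with a well cell count of 50 or more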;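 note: per-cell ratio of nuclear to cytoplasmic median beta-catenin stain intensity; plate controls were DMSO negative control for no effect and GSK-3 inhibitor IX positive control for full effect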
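Read-out: Nuclear/cytoplasmic beta-catenin signal ratio, % activation | Assay system: Human HeLa cell line | Times: 24 h compound exposure at 37°C, 5% CO2 | Signal: Fluorescence imaging of beta-catenin antibody stain plus DAPI | Dosing: 5 µM primary, 0.02–20 µM confirmation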
MT stabilizer = stabilizes microtubules in HeLa cells; HeLa tubulin immunostaining HCS, 24 h; share of cells brighter than vehicle mean+2SD; % tubulin-high responders, % at 10 µM; 200,000 compounds, 0.83% hits;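 active = plate Z-score above 3 for both tubulin-high and condensed-nucleus cell shares, with cell loss under 80%, at 10 µM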;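 note: anti alpha tubulin signal scored within the nucleus-defined area of each cell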
Dynein cargo inh = blocks dynein driven cargo transport along microtubules. 220,000 compounds, 0.47% hits. z-score, hits read low. 3617.4 mouse cells, GR-EGFP nuclear translocation imaging; test concentration mostly 20 µM; stimulated with dexamethasone, 1 µM; hits give low values;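 active = plate z-score of nuclear minus cytoplasmic receptor signal below a set negative limit, without overly bright fluorescence or cell loss, cut at about -3.5 in these data, passing the limit was not always enough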;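 note: z-score of nuclear minus cytoplasmic ring GR-EGFP intensity difference per well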
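Buffer or medium: Induction medium lacking tetracycline, stripped serum | Also added: Dexamethasone agonist, 1.0 µM final, for 30 min | Timing: 48 h induction, 1 h compound, 30 min dex at 37 °C | Detection: Formaldehyde fixation, Hoechst nuclear stain, 10x automated fluorescence imaging | Measure: Nuclear versus cytoplasmic GR-EGFP signal, averaged per well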
Ins promoter up = MIN6 insulin promoter up-regulation; MIN6 insulin promoter-GFP reporter, high-content imaging; hits give high values; z-score at 5 µM; 190,000 compounds, 0.3% hits;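 active = z-score above 3 at 5 µM with at least 500 cells counted in the well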
Autophagy mod = modulators of autophagy. 190,000 compounds, 0.98% hits. MEF GFP-LC3 puncta imaging; test concentration mostly 10 µM. calls only at 10 µM (by protocol);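 active = percentage of spot-positive cells more than 3 SD above its plate mean, without a fluorescence outlier flag or 80% toxicity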;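 note: spot-positive cell cutoff set from DMSO-treated cells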
An asterisk follows results filed as active; i = inactive; ? = inconclusive; . = not tested or not shown; + = active, no number.

SMILES | b-catenin transl | MT stabilizer | Dynein cargo inh | Ins promoter up | Autophagy mod
Cc1nc(N)ncc1Sc1ccccc1 | 0 | . | -1.1 | . | .
CC(=O)C1=C(C)NC(SCC(=O)c2ccc(Cl)c(Cl)c2)=C(C#N)C1c1ccco1 (centres undefined) | 26 | 15 | -2.8 | . | +
O=C(O)Cn1cc(/C=C/[N+](=O)[O-])c2ccccc21 | -2 | 2 | 0.29 | -0.05 | i
O=C1NC2(CCN(Cc3ccccc3)CC2)Oc2ccccc21 | -1 | 4 | 1.2 | . | i
Cc1cc(=O)oc2cc(OCC(=O)OCC(=O)NCCc3ccccc3)ccc12 | 1 | 2 | -0.56 | -0.12 | i
COC(CNC(=O)c1ccc(Cn2c(=S)[nH]c3cc4c(cc3c2=O)OCO4)cc1)OC | -2 | 3 | 0.59 | 3.5* | i
CC(NC(=O)/C(C#N)=C1\N=C(NC(=O)c2ccco2)c2ccccc21)c1ccccc1 (centres undefined) | 0 | . | -0.19 | 3.7* | .
Cc1cc(/C=C(\C#N)C(=O)NC2CCCCCC2)c(C)[nH]1 | -1 | 10 | 2.3 | -0.72 | i
CCOC(=O)c1sc(NC(=O)CSc2nc3c(cc2C#N)CCCCCC3)c(C#N)c1C | 0 | 3 | -0.46 | -0.89 | +
CC1(C)Cc2ccccc2C(NN=C2CCCC2)=N1 | 1 | 3 | -0.28 | -0.2 | i
Cc1cc(/C=N/NC(=O)c2ccc(O)cc2)c(C)n1CC(C)C | -2 | . | -0.18 | -0.57 | .
Cc1cc(/C=N/NC(=O)c2cccc(F)c2)c(C)n1-c1ccccc1 | 9 | 16* | -1.2 | -0.35 | i
O=C(NC(=S)NC1CCCc2ccccc21)c1ccco1 (centres undefined) | -1 | 4 | -0.023 | -0.81 | +
NS(=O)(=O)c1cccc(NC(=O)Nc2ccccc2)c1 | -1 | . | 0.35 | 0.73 | .
Cc1sc2nc(C(C)C)nc(SCC(=O)N3c4ccccc4CC3C)c2c1C (centres undefined) | 0 | 5 | 0.9 | -0.73 | +
CCOC(=O)C(C)Oc1cccc2c(=O)n(CC(=O)Nc3ccc4c(c3)OCCO4)ccc12 (centres undefined) | -1 | 6 | -0.34 | -0.74 | i
O=C(COC(=O)c1ccco1)NCC1CCCO1 (centres undefined) | 0 | 2 | 0.27 | 3* | i
Cc1cc(/C=C2\SC(=Nc3ccc(F)cc3)NC2=O)c(C)n1-c1ccc(S(N)(=O)=O)cc1 | 160* | 14 | 0.15 | -2.4 | i
COC(=O)[C@@H]1C[C@]2(OC(=O)c3ccccc3)C=CC(=O)C[C@@H]2N1C(=O)OCc1ccccc1 | -5 | 3 | -6.5* | 1.3 | i
COc1ccc(N2C(N)=C(C#N)C(c3cccnc3)C3=C2CC(C)(C)CC3=O)cc1 (centres undefined) | 2 | 50* | -0.28 | . | i
O=C1C(=O)c2ccc(-c3ccccc3)cc2-c2ccccc21 | -1 | 29 | -0.87 | ? | +
O=C(Nc1ccc2c(c1)OCCO2)c1cc(-c2ccccn2)nc2ccc(Br)cc12 | 1 | 3 | -0.3 | 0.22 | +
Cc1ccc(S(=O)(=O)Cc2ccc(C(=O)N3CCN(c4cc(C)ccc4C)CC3)o2)cc1 | -3 | 29* | -0.87 | -0.62 | i
COC(=O)c1cc(=O)n(-c2ccc(F)cc2)c(=Nc2ccc(F)cc2)s1 | -2 | 7 | -4.2* | -0.71 | i
COc1cccc(C2=CC(c3ccccc3)n3nnnc3N2)c1 (centres undefined) | . | 32* | -0.98 | . | i
SMILES | b-catenin transl | MT stabilizer | Dynein cargo inh | Ins promoter up | Autophagy mod
CN(C)CCCN(C(=O)c1cccs1)c1nc(-c2ccccc2)cs1 | -4 | 4 | 0.43 | -1.5 | +
CC(=O)c1ccc(NC(=O)C(C)n2c3ccccc3c3nc(=O)cc(C)n32)cc1 (centres undefined) | 1 | . | 1.1 | 0.85 | .
O=C(Nc1cccc(S(=O)(=O)N2CCOCC2)c1)C1CCCN(C(=O)c2ccc(Cl)cc2)C1 (centres undefined) | -1 | . | -0.2 | -0.39 | .
COc1ccc(C(=O)C[n+]2cn(C(F)F)c3ccccc32)c(F)c1 | 0 | 4 | -2 | . | i
CC(=O)c1sc(C(C)(C)C)cc1NC(=O)c1ccccc1C(=O)O | 0 | . | 1.5 | -0.16 | .
COc1ccc(NC(=O)CCN2C(=O)c3ccncc3C2=O)cc1OC | 0 | . | -0.43 | -0.15 | .
CCn1c2ccccc2c2nnc(SCC(=O)Nc3c(C)n(C)n(-c4ccccc4)c3=O)nc21 | 3 | 3 | 0.24 | -0.92 | i
Cc1cc(-c2c(C(=O)N3CCOCC3)c(C)nn2-c2ccccc2)no1 | 6 | . | 0.24 | -0.38 | .
c1cncc(-c2nnc3sc(-c4ccco4)nn23)c1 | . | 2 | -0.12 | -0.25 | i
CC(NC1CCCCC1)C(=O)NN=C(c1ccccc1)c1ccccc1 (centres undefined) | 2 | 5 | -0.65 | -0.93 | i
CC1=CC(C)(C)N(S(=O)(=O)c2ccc(C)cc2)c2cc(C)ccc21 | . | 21* | 0.7 | . | +
C=CCOc1c(Cl)cc(CNc2ccc(N(C)C)cc2)cc1OC | 4 | 32* | -0.88 | 1.2 | i
CN(CCc1cnn(C)c1)Cc1nc(CC2CC2)no1 | 0 | 3 | 0.58 | -0.13 | i
CCOc1ccc(C2=Nn3c(nnc3-c3ccccc3OC)SC2)cc1 | 46 | 19* | -0.55 | -2.9 | i
CCOC(=O)N/N=C/c1cc(C)n(-c2cccc3ccccc23)c1C | 9 | 21* | 0.49 | -0.33 | i
COc1ccc(C(=O)OC2CCN(C)CC2)cc1 | 1 | 4 | 0.4 | 0.39 | i
Cc1ccc(Nc2c(-c3ccc(N4CCOCC4)cc3)nc3ncccn23)cc1 | 3 | 3 | 0.82 | 0.75 | +
C=CCOc1c(Cl)cc(CNc2ccc(C)c(Cl)c2)cc1OC | 146* | 18* | 0.21 | -1.3 | i
CN1CC=C2C(C#N)=C(N)C(C#N)(C#N)C(c3cccc(Cl)c3Cl)C2C1 (centres undefined) | 1 | 3 | -1.9 | . | +
Clc1ccc(/C=C/c2ncc3ccccn23)cc1 | 2 | 2 | -0.56 | 0.21 | i
CCOC(=O)C(C)Oc1cccc2c(=O)n(CC(=O)NCc3ccc4c(c3)OCO4)ccc12 (centres undefined) | 73* | 16* | 0.25 | 0.08 | i
Cc1nc2c(N=Nc3ccccc3F)c(N)nn2c(N)c1C#N | 0 | 7 | 0.65 | -1.2 | i
CCOC(=O)COc1cc([N+](=O)[O-])cc2cccnc12 | 2 | 1 | 0.74 | 0.18 | i
Cn1cc(/C=N/n2cnc3scc(-c4ccc(Cl)cc4)c3c2=O)c2ccccc21 | 187* | 13 | -0.38 | -0.04 | i
COc1ccc(C(=O)NCCn2cc(SCC(N)=O)c3ccccc32)cc1 | 0 | . | -0.62 | -0.86 | .
CCc1cc2cc3c(cc2nc1SCC(=O)Nc1nnc(C)s1)OCCO3 | -4 | 2 | 0.59 | 0.89 | i
O=c1c2[nH]c3cccc(Cl)c3c2ncn1Cc1ccco1 | -1 | . | 0.64 | -0.23 | .

High-throughput results as filed in PubChem.
